# EP2 modulator: modulates human prostaglandin E2 receptor EP2 signaling; P43116; EP2-expressing cells, cAMP HTRF FRET, PGE2 co-stimulation; induction, % at 25 µM; 0.83% of 260,000 active;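 active = compounds whose cAMP rise, as percent of the full-agonist control response, exceeds 60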;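 also: rat C6 glioma line stably carrying human EP2 under a CMV promoter; the protocol text gives 20 µM as final concentration; 100% = response of wells given 1 µM PGE2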
# PGE2 EP2 inh: inhibitors of human EP2 prostaglandin E2 receptor. P43116. 0.52% of 260,000 active. inhibition, % at 25 µM. C6 glioma cells expressing human EP2, cAMP TR-FRET; cells stimulated with saturating PGE2. AID 1422;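 active = percent inhibition above 40 after rounding to a whole number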;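 also: rat C6 glioma host cells with rolipram phosphodiesterase inhibitor present; the protocol text gives 20 µM as final concentration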
# NPY2 pot ag: potentiators or agonists of human neuropeptide Y receptor Y2; P49146; cells expressing NPY-Y2, potentiator/agonist read-out; activation, % at 3.6 µM; 0.45% of 220,000 active; in the data active = activation above about 27%;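 also: cells stimulated with NPY near EC25 plus isoproterenol at EC100; 0% = vehicle plus submaximal agonist and 100% = vehicle plus saturating agonist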
# Target sequence (P49146 whole entry, looked up): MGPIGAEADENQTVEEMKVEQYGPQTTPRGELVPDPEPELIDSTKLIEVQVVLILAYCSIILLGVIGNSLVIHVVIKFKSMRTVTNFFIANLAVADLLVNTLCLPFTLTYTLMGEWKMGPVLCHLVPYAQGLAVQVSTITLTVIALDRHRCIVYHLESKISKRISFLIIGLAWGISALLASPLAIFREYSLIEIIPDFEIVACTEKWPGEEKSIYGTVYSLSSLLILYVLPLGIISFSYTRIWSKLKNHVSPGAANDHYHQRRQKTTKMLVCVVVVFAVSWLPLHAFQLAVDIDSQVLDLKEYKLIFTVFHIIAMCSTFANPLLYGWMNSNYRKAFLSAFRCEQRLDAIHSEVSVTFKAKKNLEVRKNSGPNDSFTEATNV
# NPY Y2 blocker: NPY-Y2 (human) receptor antagonism; inhibition, % at 2.7 µM; AID 793; NPY-Y2 expressing cells, antagonist mode; P49146; 0.99% of 140,000 active;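 also: 0% = vehicle with agonist challenge and 100% = reference antagonist with challenge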
# NPY-Y1 antag: antagonists of human neuropeptide Y receptor Y1 | inhibition, % at 3.6 µM | HEK293-CNG Y1 cells, membrane potential fluorescence; NPY at EC95, then isoproterenol | AID 1040 | 1% of 200,000 active;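 active = inhibition above the campaign mean inhibition of all tested compounds plus 3 SD, cut at about 20% in these data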;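 also: 0% = DMSO wells given NPY plus isoproterenol and 100% = isoproterenol alone without NPY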
#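 Material: HEK293 cells co-expressing NPY Y1 receptor and cyclic-nucleotide gated channel. Timing: compound incubation 1 h at room temperature, readout 45 min post-stimulation. Signal: fluorescence, membrane potential probe.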
# NPY-Y1 PAM-ag: potentiates or activates human NPY-Y1 receptor. P25929. NPY-Y1 expressing cells, potentiator/agonist activation. activation, % at 3.6 µM. 0.37% of 220,000 active. AID 1304; in the data active = activation above about 33%, passing the limit was not always enough;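 also: cells stimulated with NPY at EC10 then isoproterenol at EC100; 0% = low agonist plus stimulus and 100% = saturating agonist plus stimulus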
# NPY-Y1 ant conf: confirmation of human neuropeptide Y receptor Y1 antagonists | 21% of 1,200 active | HEK293-CNG NPY-Y1, membrane potential fluorescence, cAMP; NPY challenge against isoproterenol-raised cAMP | inhibition, % at 3.6 µM | AID 1254 | shares compounds with NPY-Y1 antag; in the data active = inhibition above about 20%;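 also: 0% = vehicle with agonist plus stimulus and 100% = stimulus alone without agonist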
# NPY-Y2 antag ct: human NPY-Y2 antagonism in NPY-Y1 counter-screen; inhibition, % at 3.6 µM; 28% of 1,200 active; HEK293 NPY-Y2 CNG membrane potential fluorescence; cells given NPY, then isoproterenol; shares compounds with NPY-Y1 antag;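 also: 0% = DMSO with agonist challenge and 100% = reference antagonist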
# An asterisk follows results filed as active; . = no result shown. Compounds with a hit are over-represented: about 2.8% of the library has one in this group of screens. Rule as the data show it, unless noted: active = inhibition above about 17%; inactive = the rest.
SMILES,EP2 modulator,PGE2 EP2 inh,NPY2 pot ag,NPY Y2 blocker,NPY-Y1 antag,NPY-Y1 PAM-ag,NPY-Y1 ant conf,NPY-Y2 antag ct
COC(=O)C1=C(C(C)=O)C(c2ccc(Cl)cc2Cl)n2nnnc2N1 (centres undefined),-3,3,.,.,.,.,.,.
CCOC(=O)c1c(-c2ccccc2)csc1NC(=O)CSc1nc(C)cc(C)n1,58,7,-23,9,20*,-36,9,15
CCc1cc(NCc2ccco2)n2nc3nc(C)cc(C)c3c2n1,-28,.,.,.,.,.,.,.
COc1cc(/C=N/N=C(/N)c2nonc2N)cc(Br)c1OCc1cccc(C)c1,22,9,-17,11,21*,-19,15,14
Cc1nc(NCCc2ccccc2F)c(C#N)c(C)c1[N+](=O)[O-],31,3,-6,6,29*,-15,8,3
COc1ccc(CSc2nc3ccccc3c(=O)n2CCCN2CCOCC2)cc1F,33,3,-22,.,28*,-35,14,14
CCCCCc1ccc(OCCOCCn2c[n+](C)c3ccccc32)c(CCCCC)c1,-55,22,-4,.,35*,-38,42*,23*
CCOc1cc(-c2noc(N)c2C(=O)OC)cc(OCC)c1OCC,-5,.,-7,7,22*,-30,6,4
Cc1cc2oc(C(=O)NCc3ccc4c(c3)OCO4)c(C)c2cc1C,-17,13,-32,15,28*,-74,23*,18*
COCCNc1nc(SCc2ccccc2)nc2sc3c(c12)CCC3,39,9,-19,0,26*,-21,21*,22*
Cc1cc(NC(=O)CC2CCCC2)n(-c2nc3ccccc3[nH]2)n1,-8,12,-7,17,21*,-24,17,8
OCCC1CN(CC(c2ccccc2)c2ccccc2)CCN1C1CCCC1 (centres undefined),13,5,-19,.,23*,1,12,10
Cc1ccsc1C(=O)C1CCCN(Cc2cccn2-c2ccc(Cl)cn2)C1 (centres undefined),-27,1,-24,.,41*,-36,42*,38*
COc1cc(C2C(C#N)=C(N)OC3=C2C(=O)CC(C)(C)C3)ccc1OCc1ccccc1F (centres undefined),-4,12,.,.,.,.,.,.
CN(C)CC(=O)c1ccc(-c2ccccc2)cc1,-30,7,-4,3,20*,-22,2,7
Cc1cccc(NC(=O)CSc2nc3sc(C)c(C)c3c(=O)[nH]2)c1C,28,13,.,.,.,.,.,.
Cc1onc(-c2ccccc2)c1NC(=O)Nc1c(-c2ccccc2)noc1C,24,4,5,.,30*,13,7,2
COc1ccc2nc(SCC(=O)Nc3cccc(C(F)(F)F)c3)c(C#N)cc2c1,-3,18,.,.,.,.,.,.
NNC(=O)C1=NOC2COC3(CCN(c4ncccn4)CC3)OCC12 (centres undefined),12,3,-2,.,1,0,.,.
COc1cc(C(=O)Nc2nc(C)c(C(C)=O)s2)cc(OC)c1OC,-23,8,.,.,.,.,.,.
Cn1c(NN)nc2c(c1=O)C1(CCCC1)Cc1ccccc1-2,59,10,.,.,.,.,.,.
Cc1ccsc1CN(Cc1cccnc1)C1CC(C)(C)NC(C)(C)C1,-33,10,.,.,.,.,.,.
COC(=O)c1ccccc1NC(=O)c1ccccc1SC,23,10,3,0,11,-21,.,.
Cc1ccc(C)c(N2CCN(C(=O)C(Cc3ccccc3)n3cccc3)CC2)c1 (centres undefined),37,11,-27,13,25*,-23,11,15
CS(=O)(=O)N1CCc2cc(C(=O)Nc3ccccc3F)ccc21,-27,7,.,.,.,.,.,.
SMILES,EP2 modulator,PGE2 EP2 inh,NPY2 pot ag,NPY Y2 blocker,NPY-Y1 antag,NPY-Y1 PAM-ag,NPY-Y1 ant conf,NPY-Y2 antag ct
O=C(O)CCSc1nc2ccccc2s1,26,2,-30,10,27*,-36,8,6
CC(C)(C)Nc1nc(N2CCCC2)nc(N2CCCC2)n1,2,12,11,15,19,18,.,.
CCCSc1nc(-n2ncc(C#N)c2N)c2c3c(sc2n1)CCC(C)C3 (centres undefined),46,6,-28,12,21*,-54,6,11
COc1ccc(-c2cc(C(=O)Nc3ccccc3N3CCOCC3)c3ccccc3n2)cc1OC,28,6,-40,.,30*,-41,17,14
CCOc1ccc(C2/C(=C(/O)c3ccc(C)cc3)C(=O)C(=O)N2CCOC)cc1OC (centres undefined),2,12,.,.,.,.,.,.
COc1ccc(C(=O)Nc2nc3ccccc3s2)cc1OC,-79,35,6,.,6,12,.,.
COc1ccc(C2Nc3ccccc3C(=O)N2c2ccccc2)cc1COc1ccccn1 (centres undefined),24,5,-7,4,22*,8,10,7
COc1cc(C2=NOC(C(=O)NCc3ccc(F)cc3)C2)cc(OC)c1OC (centres undefined),10,.,-23,5,16,-26,.,.
CCc1nn2cc(-c3ccccc3)nc2s1,-13,11,11,1,28*,4,-1,0
COc1cccc(NC(=O)CSC2=C(C#N)C(c3ccco3)C3=C(CCCC3=O)N2)c1 (centres undefined),0,16,3,3,-8,13,.,.
Cc1nc(N)c2c(Cc3cccc4ccccc34)nn(C(C)(C)C)c2n1,.,10,.,.,.,.,.,.
CCc1ccc(/C=C\C(=O)N2CCc3ccccc3C2)cc1,-31,.,-28,11,21*,-21,9,10
CS(=O)(=O)Nc1ccc(C(=O)CC2(O)C(=O)Nc3ccccc32)cc1 (centres undefined),3,11,.,.,.,.,.,.
c1ccc(CSc2nnc(-c3ccccc3)c(-c3ccccc3)n2)cc1,.,1,.,.,.,.,.,.
CCOc1nc(-c2ccc(Cl)cc2Cl)ccc1C#N,38,1,-13,13,36*,-19,16,11
CCOC(=O)c1ccccc1NC(=O)c1ccccc1SC,12,11,-18,3,24*,-46,7,4
CC1CCC(C(C)C)C(OC(=O)C[n+]2cc(-c3ccc(Cl)cc3)n3c2CCCCC3)C1 (centres undefined),-42,14,-12,.,80*,-44,45*,39*
CCCCNC(=O)c1onc(CSc2cccc(OCC)c2)c1C(=O)O,14,27,-30,16,22*,-46,15,14
